Source: ChEMBL document CHEMBL3352202 (J Med Chem, 2014)

Legend:
[1] = Antiproliferative activity against human PC3 cells after 96 hrs by SRB assay; type: functional, cell-based; conditions: PC-3, 96 h
Method in brief: (§1)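 Prostate cancer lines were exposed to compound for 96 h, with cell growth read by sulforhodamine B staining. Results are IC50 ± SEM.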

[2] = Antiproliferative activity against human PPC1 cells after 96 hrs by SRB assay; type: functional, cell-based; conditions: PPC-1, 96 h; method in brief: as §1
LNCaP = test: Antiproliferative activity against human LNCAP cells after 96 hrs by SRB assay; type: functional, cell-based; method in brief: as §1
DU-145 = test: Antiproliferative activity against human DU145 cells after 96 hrs by SRB assay; type: functional, cell-based; conditions: DU-145, 96 h; method in brief: as §1
A-375 = test: Antiproliferative activity against human A375 cells after 96 hrs by SRB assay; type: functional, cell-based; conditions: A-375, 96 h
[3] = Antiproliferative activity against mouse B16-F1 cells after 96 hrs by SRB assay; type: functional, cell-based; conditions: B16-F1, 96 h
Tubulin (Bos taurus) [4] = target: T1, Tubulin (Bos taurus) (UniProt Q6B856+Q862L2+Q862F3); test: Inhibition of bovine brain tubulin polymerization at 10 uM for 20 mins by spectrophotometry
Method in brief: (§2)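 Bovine brain tubulin (0.4 mg, >97% pure) in general tubulin buffer pH 6.9 (80 mM PIPES, 2.0 mM MgCl2, 0.5 mM EGTA, 1 mM GTP) with compound at 5 or 10 μM, 37 °C. A340 was read each minute for 20 min, and percent inhibition was taken relative to vehicle.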

Liver microsome [5] = test: Half life in rat liver microsomes at 0.5 uM by LC-MS/MS analysis
Liver microsome [6] = test: Half life in human liver microsomes at 0.5 uM by LC-MS/MS analysis
Tubulin (Bos taurus) [7] = target: T1, Tubulin (Bos taurus); test: Inhibition of bovine brain tubulin polymerization at 5 uM for 20 mins by spectrophotometry; method in brief: as §2
Liver = test: Half life in mouse liver microsomes at 0.5 uM by LC-MS/MS analysis

## COc1cc(-c2cccc3[nH]c(-c4ccccc4)nc23)cc(OC)c1OC
[1]
  IC50: 2400 nM
[2]
  IC50: 2100 nM
LNCaP
  IC50: 2100 nM
DU-145
  IC50: 7800 nM

## COc1cc(-c2cccc3[nH]c(-c4n[nH]c5ccccc45)nc23)cc(OC)c1OC
[1]
  IC50: 800 nM
[2]
  IC50: 1000 nM
LNCaP
  IC50: 1600 nM
A-375
  IC50: 1100 nM
DU-145
  IC50: 4000 nM

## COc1cc(C(=O)c2c[nH]c(Nc3ccccc3)n2)cc(OC)c1OC
[1]
  IC50: > 30000 nM
[2]
  IC50: > 30000 nM
LNCaP
  IC50: > 30000 nM
A-375
  IC50: > 30000 nM
[3]
  IC50: > 30000 nM
DU-145
  IC50: > 30000 nM

## COc1cc(-c2cccc3[nH]c(-c4c[nH]c5ccccc45)nc23)cc(OC)c1OC
[1]
  IC50: 900 nM
[2]
  IC50: 1300 nM
LNCaP
  IC50: 800 nM
A-375
  IC50: 600 nM
DU-145
  IC50: 4200 nM

## COc1cc(-c2nccc3[nH]c(-c4ccc5[nH]ccc5c4)nc23)cc(OC)c1OC
[1]
  IC50: 6 nM
[2]
  IC50: 42 nM
LNCaP
  IC50: 5 nM
A-375
  IC50: 5 nM
Tubulin (Bos taurus) [4]
  inhibition: 81%
Liver microsome [5]
  t1/2: 30.4 min
Liver microsome [6]
  t1/2: 45.3 min
Tubulin (Bos taurus) [7]
  inhibition: 33%
Liver
  t1/2: 19.7 min

## COc1cc(C(=O)c2csc(-c3ccccc3)n2)cc(OC)c1OC(=O)CCl
[1]
  IC50: > 10000 nM
[2]
  IC50: > 10000 nM
LNCaP
  IC50: > 10000 nM
A-375
  IC50: 10800 nM
[3]
  IC50: 3200 nM
DU-145
  IC50: > 10000 nM

## COCOc1c(OC)cc(C(=O)c2csc(-c3ccccc3)n2)cc1OC
[1]
  IC50: 17 nM
[2]
  IC50: 22 nM
LNCaP
  IC50: 31 nM
A-375
  IC50: 20 nM
[3]
  IC50: 19 nM
Liver microsome [5]
  t1/2: 9.7 min
Liver microsome [6]
  t1/2: 7.8 min
DU-145
  IC50: 112 nM
Liver
  t1/2: 4 min

## COc1cc(C(=O)c2csc(-c3ccccc3)n2)cc(OC)c1OCCN1C(=O)c2ccccc2C1=O
[1]
  IC50: > 10000 nM
[2]
  IC50: 600 nM
LNCaP
  IC50: 1400 nM
A-375
  IC50: 3100 nM
[3]
  IC50: 1300 nM
DU-145
  IC50: 600 nM

## COc1cc(C(=O)c2csc(-c3ccccc3)n2)cc(OC)c1OC
[1]
  IC50: 21 nM
[2]
  IC50: 43 nM
[3]
  IC50: 55 nM

## COc1cc(C(=O)c2csc(Nc3ccccc3)n2)cc(OC)c1OC
[1]
  IC50: 21 nM
[2]
  IC50: 43 nM
LNCaP
  IC50: 28 nM
A-375
  IC50: 28 nM
[3]
  IC50: 65 nM
DU-145
  IC50: 71 nM

## COc1cc(C(=O)c2csc(-c3ccccc3)n2)cc(OC)c1OC(=O)C(F)(F)F
[1]
  IC50: > 10000 nM
[2]
  IC50: > 10000 nM
LNCaP
  IC50: > 10000 nM
A-375
  IC50: 22200 nM
[3]
  IC50: 8900 nM
DU-145
  IC50: > 10000 nM

## COc1cc(-c2cccc3[nH]c(-c4ccc5[nH]ccc5c4)nc23)cc(OC)c1OC
[1]
  IC50: 22 nM
[2]
  IC50: 20 nM
LNCaP
  IC50: 28 nM
A-375
  IC50: 25 nM
Tubulin (Bos taurus) [4]
  inhibition: 60%
Tubulin (Bos taurus) [7]
  inhibition: 30%
DU-145
  IC50: 57 nM

## COc1cc(C(=O)c2csc(-c3ccccc3)n2)cc(OC)c1OCc1ccccc1
[1]
  IC50: > 10000 nM
[2]
  IC50: > 10000 nM
LNCaP
  IC50: > 10000 nM
A-375
  IC50: > 10000 nM
[3]
  IC50: 10600 nM
DU-145
  IC50: > 10000 nM

## COc1cc(C(=O)c2csc(-c3ccccc3)n2)cc(OC)c1OCCN
[1]
  IC50: 158 nM
[2]
  IC50: 184 nM
LNCaP
  IC50: 117 nM
A-375
  IC50: 527 nM
[3]
  IC50: 142 nM
DU-145
  IC50: 464 nM

## COc1cc(C(=O)c2csc(Nc3ccc4[nH]ccc4c3)n2)cc(OC)c1OC
[1]
  IC50: 12 nM
[2]
  IC50: 15 nM
LNCaP
  IC50: 13 nM
A-375
  IC50: 25 nM
[3]
  IC50: 84 nM
DU-145
  IC50: 24 nM
